Assay results from different studies.
Protocols differ between the studies behind these lines.
Sample: Caco-2

COc1cc(NC(=O)Cn2cc(Cl)c3cc(F)c(-c4cnn(C)c4)cc32)cc(OC)c1OC
efflux ratio: 18.2

N#Cc1ccc(C[C@H](Nc2c(Nc3ccc(Br)cc3)c(=O)c2=O)C(=O)N2CCc3ccccc32)cc1
efflux ratio (100 µM, 2 h): > 20

CC(C)(N)COCC(=O)N1CCC[C@H](C(=O)NCc2nc(-c3ccc(C(F)(F)F)cc3)cs2)C1
efflux ratio: 240

N#Cc1ccc(C[C@H](Nc2nnc(-c3ccc(F)cc3)s2)C(=O)N2CCc3ccccc32)cc1
efflux ratio (100 µM, 2 h): > 20

N[C@@H](COCC(=O)N1CCC[C@H](C(=O)NCc2nc(-c3ccc(C(F)(F)F)cc3)cs2)C1)c1ccccc1
efflux ratio: 11

Cc1cc(C)c(CNC(=O)c2cc(Cl)c3c(c2C)O[C@@](C)([C@H]2CC[C@H](N(C)C)CC2)O3)c(=O)[nH]1
efflux ratio (1 µM): 52.4

O=C(Nc1ccc(OC(F)(F)F)cc1)N[C@H]1CC[C@H](Oc2ccc(C(=O)O)cc2)CC1
efflux ratio: 0.98

O=c1c(O[C@@H]2O[C@H](CO)[C@H](O)[C@H](O)[C@H]2O)c(-c2ccc(O)c(O)c2)oc2cc(O)cc(O)c12
efflux ratio (200 µg/mL): 1.56

NCCOCC(=O)N1CCC[C@H](C(=O)NCc2nc(-c3ccc(C(F)(F)F)cc3)cs2)C1
efflux ratio: 120

C[C@H]1O[C@@H](O[C@H]2[C@@H](O)C[C@H](O[C@H]3[C@@H](O)C[C@H](O[C@H]4CC[C@@]5(C)[C@H](CC[C@@H]6[C@@H]5C[C@@H](O)[C@]5(C)[C@@H](C7=CC(=O)OC7)CC[C@]65O)C4)O[C@@H]3C)O[C@@H]2C)C[C@H](O)[C@@H]1O
efflux ratio (10 µM, 2 h): 28.3

CC(C)c1nc(N(C)S(C)(=O)=O)nc(-c2ccc(F)cc2)c1/C=C/[C@@H](O)C[C@@H](O)CC(=O)O
efflux ratio (5 µM, 2 h): 142

COCC(=O)N1CCC[C@H](C(=O)NCc2nc(-c3ccccc3)cs2)C1
efflux ratio: 1

O=c1cc(-c2ccc(O)cc2)oc2c([C@@H]3O[C@H](CO)[C@@H](O)[C@H](O)[C@H]3O)c(O)cc(O)c12
efflux ratio (200 µg/mL): 1.28
